Values belong to the molecule of their own block, whether it stands above or below them.
Experiments:
[1] = Selectivity index, ratio of CC50 for mouse RAW264.7 cells to IC50 for Leishmania donovani LV9 axenic intramacrophage amastigotes infected in mouse RAW264.7 cells; format: toxicity, cell-based; settings: read-out: Ratio CC50/IC50
[2] = Cytotoxicity against mouse RAW264.7 cells assessed as reduction in cell viability after 48 hrs by resazurin assay; format: cell-based
How it was run: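 RAW 264.7 macrophages at 2.10⁴/well were preincubated 24 h, then exposed 48 h at 37 °C, 5% CO2 to two-fold dilutions in DMEM. Resazurin was added for 4 h in the dark and read at OD570/OD600. Result given as CC50.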

[3] = system: Leishmania donovani; test: Antiparasitic activity against Leishmania donovani LV9 axenic amastigotes incubated for 72 hrs by resazurin dye based assay; format: functional, organism-based; settings: LV9, 72 h
How it was run: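 LV9 axenic amastigotes were derived from promastigotes in M-199 at pH 5.5, 37 °C, 5% CO2, and used in log phase. Cells at 10⁶/mL were exposed 72 h to two-fold dilutions from 100 to 0.02 μM. Resazurin was then added for 24 h in the dark and read at OD570/OD600. IC50 is relative to excipient-only controls; miltefosine was the reference.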

[4] = system: Leishmania donovani; test: Antiparasitic activity against Leishmania donovani LV9 axenic intramacrophage amastigotes infected in mouse RAW264.7 cells incubated for 48 hrs by Sybr Green 1 dye based fluorescence assay; format: functional, organism-based; settings: LV9, RAW264.7, 48 h
How it was run: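 RAW 264.7 cells at 2.10⁴/well were infected 24 h with axenic amastigotes at a 16:1 parasite to macrophage ratio, then extracellular parasites were removed. Cells were treated 48 h with two-fold dilutions from 100 µM. They were then lysed (freeze-thaw, proteinase K, 55 °C overnight) and total DNA read by SYBR Green I fluorescence against untreated infected cells. Result given as IC50.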

[5] = Selectivity index, ratio of CC50 for mouse RAW264.7 cells to IC50 for Trypanosoma brucei gambiense FeoITMAP/1893; format: toxicity; settings: read-out: Ratio CC50/IC50
[6] = system: Trypanosoma brucei gambiense; test: Trypanocidal activity against Trypanosoma brucei gambiense FeoITMAP/1893 after 72 hrs by resazurin dye based assay; format: functional, organism-based; settings: FeoITMAP/1893, 72 h
How it was run: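 T. b. gambiense Feo was grown in supplemented IMDM with 10% FBS. Cells at 4.10⁴/mL were exposed 72 h at 37 °C, 5% CO2 in the dark to two-fold dilutions. Resazurin (450 µM solution) was added for 6 h and read at OD570/OD600. Result given as IC50; pentamidine was the reference.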

[7] = Selectivity index, ratio of CC50 for mouse RAW264.7 cells to IC50 for Leishmania donovani LV9 axenic amastigotes incubated for 72 hrs by resazurin dye based assay; format: toxicity; settings: read-out: Ratio CC50/IC50

- IC50 [4]: 3.4 µM
SMILES: CC(C)(C)OC(=O)NCCCCNCCCN(Cc1ccccc1)Cc1ccccc1
- selectivity ratio [1]: 3.7
- CC50 at 48 h [2]: 12.5 µM
- IC50 [3]: 14.6 µM
- selectivity ratio [5]: 20.8
- IC50 [6]: 0.6 µM

- IC50 [4]: 59.1 µM
SMILES: NCCCCNCCCN(Cc1ccsc1)Cc1ccsc1
- CC50 at 48 h [2]: 52.8 µM
- IC50 [3]: > 100 µM
- selectivity ratio [5]: 8.6
- IC50 [6]: 6.1 µM

- IC50 [4]: 6.6 µM
SMILES: NC1CCC(NCCCN(Cc2ccccc2)Cc2ccccc2)CC1 (configuration not stated)
- selectivity ratio [1]: 1.1
- CC50 at 48 h [2]: 7.6 µM
- IC50 [3]: > 100 µM
- selectivity ratio [5]: 3.6
- IC50 [6]: 2.1 µM

- IC50 [4]: 5.4 µM
SMILES: CC(C)(C)OC(=O)NC1CCC(NCCCN(Cc2ccccc2)Cc2ccccc2)CC1 (configuration not stated)
- CC50 at 48 h [2]: 5.1 µM
- IC50 [3]: 14.2 µM
- selectivity ratio [5]: 7.3
- IC50 [6]: 0.7 µM

- IC50 [4]: > 100 µM
SMILES: CC(C)(C)OC(=O)NCCCCNCCCN(Cc1cccc(-c2ccccc2)c1)Cc1cccc(-c2ccccc2)c1
- selectivity ratio at 72 h [7]: > 1.2
- CC50 at 48 h [2]: > 100 µM
- IC50 [3]: 79.5 µM
- selectivity ratio [5]: > 2.9
- IC50 [6]: 33.9 µM

- IC50 [4]: 41.7 µM
SMILES: CC(C)(C)OC(=O)NCCCCNCCCN(Cc1ccc(-c2ccccc2)cc1)Cc1ccc(-c2ccccc2)cc1
- selectivity ratio at 72 h [7]: > 2.6
- selectivity ratio [1]: > 2.4
- CC50 at 48 h [2]: > 100 µM
- IC50 [3]: 38.5 µM
- selectivity ratio [5]: > 6.9
- IC50 [6]: 14.4 µM

- IC50 [4]: 17.2 µM
SMILES: CC(C)(C)OC(=O)NC1CCC(N(CCCN(Cc2ccc(F)cc2)Cc2ccc(F)cc2)CCCN(Cc2ccc(F)cc2)Cc2ccc(F)cc2)CC1 (configuration not stated)
- selectivity ratio at 72 h [7]: > 9.8
- selectivity ratio [1]: > 5.8
- CC50 at 48 h [2]: > 100 µM
- IC50 [3]: 10.2 µM
- selectivity ratio [5]: > 23.8
- IC50 [6]: 4.2 µM

- IC50 [4]: 27.8 µM
SMILES: NCCCCNCCCN(Cc1cccc(-c2ccccc2)c1)Cc1cccc(-c2ccccc2)c1
- selectivity ratio [1]: 1.1
- CC50 at 48 h [2]: 30.3 µM
- IC50 [3]: 35.7 µM
- selectivity ratio [5]: 3.5
- IC50 [6]: 8.7 µM

- IC50 [4]: 1.5 µM
SMILES: CC(C)(C)OC(=O)NCCCCN(CCCN(Cc1ccccc1)Cc1ccccc1)CCCN(Cc1ccccc1)Cc1ccccc1
- selectivity ratio at 72 h [7]: 5
- selectivity ratio [1]: 8.3
- CC50 at 48 h [2]: 12.5 µM
- IC50 [3]: 2.5 µM
- selectivity ratio [5]: 41.7
- IC50 [6]: 0.3 µM

- IC50 [4]: 21.1 µM
SMILES: CC(C)(C)OC(=O)NCCCCNCCCN(Cc1ccsc1)Cc1ccsc1
- CC50 at 48 h [2]: 16.4 µM
- IC50 [3]: 25.3 µM
- selectivity ratio [5]: 10.9
- IC50 [6]: 1.5 µM

- IC50 [4]: 14.5 µM
SMILES: CC(C)(C)OC(=O)NCCCCNCCCN(Cc1ccc(F)cc1)Cc1ccc(F)cc1
- CC50 at 48 h [2]: 8.7 µM
- IC50 [3]: 14.7 µM
- selectivity ratio [5]: 4.3
- IC50 [6]: 2 µM

- IC50 [4]: 16.6 µM
SMILES: CC(C)(C)OC(=O)NCCCCN(CCCN(Cc1ccc(F)cc1)Cc1ccc(F)cc1)CCCN(Cc1ccc(F)cc1)Cc1ccc(F)cc1
- selectivity ratio at 72 h [7]: 1.8
- CC50 at 48 h [2]: 12 µM
- IC50 [3]: 6.6 µM
- selectivity ratio [5]: 6.3
- IC50 [6]: 1.9 µM

- IC50 [4]: 6.8 µM
SMILES: CC(C)(C)OC(=O)NC1CCC(NCCCN(Cc2ccc(F)cc2)Cc2ccc(F)cc2)CC1 (configuration not stated)
- CC50 at 48 h [2]: 4.2 µM
- IC50 [3]: 6.8 µM
- selectivity ratio [5]: 8.4
- IC50 [6]: 0.5 µM

- IC50 [4]: 42 µM
SMILES: CC(C)(C)OC(=O)NCCCCNCCCN(Cc1ccc(OCc2ccccc2)cc1)Cc1ccc(OCc2ccccc2)cc1
- selectivity ratio at 72 h [7]: 1.3
- CC50 at 48 h [2]: 33.3 µM
- IC50 [3]: 26.4 µM
- selectivity ratio [5]: 7.1
- IC50 [6]: 4.7 µM

- IC50 [4]: 22.4 µM
SMILES: NCCCCN(CCCN(Cc1ccccc1)Cc1ccccc1)CCCN(Cc1ccccc1)Cc1ccccc1
- CC50 at 48 h [2]: 1.2 µM
- IC50 [3]: 57.3 µM
- selectivity ratio [5]: 1.3
- IC50 [6]: 0.9 µM

- IC50 [4]: 35.8 µM
SMILES: NCCCCNCCCN(Cc1ccc(F)cc1)Cc1ccc(F)cc1
- CC50 at 48 h [2]: 33.1 µM
- IC50 [3]: 70.3 µM
- selectivity ratio [5]: 9.4
- IC50 [6]: 3.5 µM

- IC50 [4]: 4.2 µM
SMILES: NC1CCC(N(CCCN(Cc2ccc(F)cc2)Cc2ccc(F)cc2)CCCN(Cc2ccc(F)cc2)Cc2ccc(F)cc2)CC1 (configuration not stated)
- selectivity ratio [1]: 1.1
- CC50 at 48 h [2]: 4.5 µM
- IC50 [3]: 15.7 µM
- IC50 [6]: 10.4 µM
